{"source": "paper PMC4636435", "about": "(Cell host & microbe, 2015)", "molecules": {"B1": {"name": "recombinant hCAP18, full-length human cathelicidin (natural protein)", "chain": "QVLSYKEAVLRAIDGINQRSSDANLYRLLDLDPRPTMDGDPDTPKPVSFTVKETVCPRTTQQSPEDCDFKKDGLVKRCMGTVTLNQARGSFDISCDKDNKRFALLGDFFRKSKEKIGKEFKRIVQRIKDFLRNLVPRTES"}, "B2": {"name": "hCAP18: full-length human cathelicidin precursor, recombinant, expressed from pET28a (protein)", "chain": "B1 chain", "modifications": "left off: His tag (from the vector pET28a), end not stated, state not stated"}, "B3": {"name": "recombinant M49 protein (natural protein)", "chain": "AEKKVEAKVEVAENNVSSVARREKELYDQIADLTDKNGEYLERIGELEERQKNLEKLEHQSQVAADKHYQEQAKKHQEYKQEQEERQKNQEQLERKYQREVEKRYQEQLQKQQQLETEKQISEASRKSLSRDLEASREAKKKVEADLAALTAEHQKLKEEKQISDASRQGLSRDLEASREAKKKVEADLAALTAEHQKLKEEKQISDASRQGLSRDLEASREAKKKVEADLAEANSKLQALEKLNKELEEGKKLSEKEKAELQARLEAEAKALKEQLAKQAEELAKLKGNQTPNAKVAPQANRSRSAMTQQKRTLPST"}}, "key": {"cathelicidin": {"system": "cathelicidin", "details": "human cells; ref Liu et al., 2006; cited from earlier work"}, "wild-type and Δemm1 GAS": {"system": "wild-type and Δemm1 GAS", "experiment": "Resistance of wild-type and Δemm1 GAS to antimicrobial peptides", "type": "cell-based, Streptococcus pyogenes (group A Streptococcus)", "details": "serum-free DMEM with 10% THB, 24 h; for M1-dependent protection of GAS from killing by the peptide: wild-type vs. Δemm1 GAS", "summary_of_the_method": "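GAS M1T1 5448 and isogenic Δemm1 were grown overnight at 37°C, diluted 1:40 in Todd-Hewitt broth, grown statically at 37°C to OD600 0.400, then PBS-washed. 2×10^5 bacteria in serum-free DMEM with phenol red and 10% THB were exposed to cathelicidin- or defensin-family peptides. MIC was the lowest concentration preventing growth after 24 h. Means ± s.d., n=3; ≥3 independent experiments.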"}, "human neutrophils": {"system": "human neutrophils", "experiment": "Neutrophil chemotaxis in transwell system", "type": "cell-based", "details": "1 h, 37°C, n=3"}, "recombinant M1 protein": {"system": "recombinant M1 protein", "experiment": "Pulldown with His-tagged recombinant M1 as bait / blot", "type": "binding, Streptococcus pyogenes (group A Streptococcus), M1T1"}, "[1]": {"molecular_target": "LL-37, human cathelicidin antimicrobial peptide (human)", "experiment": "SPR"}, "recombinant M49 protein": {"molecular_target": "T1, recombinant M49 protein (Streptococcus pyogenes (group A …, UniProt P16947 42-359))", "T1 sequence": "B3 chain", "experiment": "SPR"}, "M1 protein": {"system": "M1 protein", "experiment": "SPR", "type": "binding, Streptococcus pyogenes (group A Streptococcus), M1T1", "details": "ratio of Kd M49 vs. M1, SPR"}, "[2]": {"system": "M1T1 GAS, wild-type vs. Δemm1", "experiment": "FACS detection of cathelicidin on bacterial surface", "type": "cell-based, Streptococcus pyogenes (group A Streptococcus)", "details": "recombinant hCAP18, wild-type vs. Δemm1, anti-LL-37 antibody"}}, "note": "Entries after “also recorded” stand apart in the source; their conditions may differ.", "data": [{"molecule": "C=C1CC[C@H](O)C/C1=C/C=C1\\CCC[C@]2(C)[C@@H]([C@H](C)/C=C/[C@H](C)C(C)C)CC[C@@H]12", "note": "[vitamin D]", "values": [{"measurement": "induction of cathelicidin expression", "setting": "cathelicidin", "value": "strongly induces cathelicidin expression"}]}, {"molecule": "KR-20: processed form of cathelicidin expressed by keratinocytes in human skin; de novo synthesis (Anaspec) (KRIVQRIKDFLRNLVPRTES)", "values": [{"measurement": "M1-dependent protection of GAS from killing by the peptide", "setting": "wild-type and Δemm1 GAS", "value": "M1 protected GAS from killing"}]}, {"molecule": "N-formyl-Met-Leu-Phe [fMLP]", "values": [{"measurement": "stimulation of neutrophil chemotaxis", "setting": "human neutrophils", "value": "stimulated robust chemotaxis of neutrophils"}]}, {"molecule": "mCRAMP: active murine form of cathelicidin; de novo synthesis (Anaspec) (ISRLAGLLRKGGEKIGEKLKKIGQKIKNFFQKLVPQPE)", "values": [{"measurement": "M1-dependent protection of GAS from killing by the peptide", "setting": "wild-type and Δemm1 GAS", "value": "M1 protected GAS from killing"}, {"measurement": "binding and inhibition by M1 vs. M49", "setting": "recombinant M1 protein; statement in the in vivo section", "value": "M1 but not M49 binds and inhibits CRAMP"}]}, {"molecule": "recombinant M1 protein (from UniProt Q99XV0) (natural protein)", "values": [{"measurement": "Kd", "setting": "[1]", "value": 1.18, "unit": "µM"}]}, {"molecule": "B1", "values": [{"measurement": "Kd", "setting": "recombinant M49 protein", "value": 9.07, "unit": "µM"}]}, {"molecule": "B2", "values": [{"measurement": "antimicrobial activity", "setting": "wild-type and Δemm1 GAS; wild-type and Δemm1 GAS", "value": "lacked antimicrobial activity"}, {"measurement": "stronger binding of M1 compared to M49 protein (from Kd)", "setting": "M1 protein", "value": 10, "unit": "fold"}, {"measurement": "binding to bacterial surface", "setting": "[2]", "value": "recombinant hCAP18 bound the GAS surface in an M1-dependent manner; also recorded: Δemm1 GAS binds significantly less hCAP18 than wild-type GAS"}, {"measurement": "major cathelicidin form pulled down by M1 from neutrophil lysate", "setting": "recombinant M1 protein; whole lysates from neutrophils, Western blot with anti-LL-37 antibody", "value": "the major cathelicidin form detected was uncleaved hCAP18"}]}, {"molecule": "B3", "values": [{"measurement": "Kd", "setting": "[1]", "value": 62.7, "unit": "µM"}]}]}
